Data from paper PMC3904508 (Lab on a chip, 2013).

Columns and labels:
Format in all cases: cell-based
[1] = target: T1, human TMEM16A (Homo sapiens, UniProt Q5XXA6, DEL476-501); test: Single-shot microfluidics YFP fluorescence iodide influx assay, TMEM16A; details: TMEM16A-expressing FRT cells; fitted dose-response, Fig. 4B
T1 sequence (Q5XXA6 with tags, fused parts or gaps isoform Q5XXA6-5 DEL539-564): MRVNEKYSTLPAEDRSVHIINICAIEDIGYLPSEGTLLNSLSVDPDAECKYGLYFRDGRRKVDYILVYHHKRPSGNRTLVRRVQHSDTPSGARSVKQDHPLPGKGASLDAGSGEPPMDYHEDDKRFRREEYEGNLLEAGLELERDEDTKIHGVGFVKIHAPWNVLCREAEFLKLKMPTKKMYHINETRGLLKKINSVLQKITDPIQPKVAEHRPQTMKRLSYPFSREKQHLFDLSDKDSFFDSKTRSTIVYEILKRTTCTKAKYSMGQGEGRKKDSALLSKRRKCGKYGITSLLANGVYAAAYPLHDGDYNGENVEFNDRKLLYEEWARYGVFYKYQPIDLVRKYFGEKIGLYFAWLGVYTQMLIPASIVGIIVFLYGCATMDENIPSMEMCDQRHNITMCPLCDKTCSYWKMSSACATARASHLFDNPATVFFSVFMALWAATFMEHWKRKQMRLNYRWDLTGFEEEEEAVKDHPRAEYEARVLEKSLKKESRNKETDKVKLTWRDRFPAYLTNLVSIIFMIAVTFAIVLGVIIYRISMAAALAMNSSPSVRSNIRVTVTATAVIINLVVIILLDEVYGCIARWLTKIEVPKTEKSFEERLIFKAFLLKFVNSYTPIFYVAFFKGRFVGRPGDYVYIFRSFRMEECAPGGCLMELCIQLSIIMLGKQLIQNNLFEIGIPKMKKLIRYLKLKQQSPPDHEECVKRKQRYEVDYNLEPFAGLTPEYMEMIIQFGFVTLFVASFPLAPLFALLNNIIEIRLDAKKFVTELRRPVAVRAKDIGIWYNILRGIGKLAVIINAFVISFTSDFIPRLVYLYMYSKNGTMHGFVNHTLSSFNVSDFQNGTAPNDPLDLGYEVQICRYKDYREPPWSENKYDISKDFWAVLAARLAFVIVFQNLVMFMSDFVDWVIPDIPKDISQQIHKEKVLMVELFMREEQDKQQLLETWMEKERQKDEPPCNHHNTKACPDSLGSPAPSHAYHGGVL
Outline: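 FRT cells stably co-expressing human TMEM16A (abc isoform) and YFP-F46L/H148Q/I152L were grown 8–24 h at 37 °C under perfusion on fibronectin-coated coverglass. Cells were perfused 10 min with a gradient between PBS and PBS containing 30 μM test compound. Solution was then switched to 70 mM I− plus 50 μM ATP. YFP fluorescence was imaged at 2 Hz, and the Hill equation was fitted.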

[2] = target: T2, human CFTR (Homo sapiens, UniProt P13569); test: Single-shot microfluidics YFP fluorescence iodide influx assay, CFTR
[3] = target: T2, human CFTR; test: Conventional plate reader YFP fluorescence iodide influx assay, CFTR

T2 sequence (P13569 whole entry): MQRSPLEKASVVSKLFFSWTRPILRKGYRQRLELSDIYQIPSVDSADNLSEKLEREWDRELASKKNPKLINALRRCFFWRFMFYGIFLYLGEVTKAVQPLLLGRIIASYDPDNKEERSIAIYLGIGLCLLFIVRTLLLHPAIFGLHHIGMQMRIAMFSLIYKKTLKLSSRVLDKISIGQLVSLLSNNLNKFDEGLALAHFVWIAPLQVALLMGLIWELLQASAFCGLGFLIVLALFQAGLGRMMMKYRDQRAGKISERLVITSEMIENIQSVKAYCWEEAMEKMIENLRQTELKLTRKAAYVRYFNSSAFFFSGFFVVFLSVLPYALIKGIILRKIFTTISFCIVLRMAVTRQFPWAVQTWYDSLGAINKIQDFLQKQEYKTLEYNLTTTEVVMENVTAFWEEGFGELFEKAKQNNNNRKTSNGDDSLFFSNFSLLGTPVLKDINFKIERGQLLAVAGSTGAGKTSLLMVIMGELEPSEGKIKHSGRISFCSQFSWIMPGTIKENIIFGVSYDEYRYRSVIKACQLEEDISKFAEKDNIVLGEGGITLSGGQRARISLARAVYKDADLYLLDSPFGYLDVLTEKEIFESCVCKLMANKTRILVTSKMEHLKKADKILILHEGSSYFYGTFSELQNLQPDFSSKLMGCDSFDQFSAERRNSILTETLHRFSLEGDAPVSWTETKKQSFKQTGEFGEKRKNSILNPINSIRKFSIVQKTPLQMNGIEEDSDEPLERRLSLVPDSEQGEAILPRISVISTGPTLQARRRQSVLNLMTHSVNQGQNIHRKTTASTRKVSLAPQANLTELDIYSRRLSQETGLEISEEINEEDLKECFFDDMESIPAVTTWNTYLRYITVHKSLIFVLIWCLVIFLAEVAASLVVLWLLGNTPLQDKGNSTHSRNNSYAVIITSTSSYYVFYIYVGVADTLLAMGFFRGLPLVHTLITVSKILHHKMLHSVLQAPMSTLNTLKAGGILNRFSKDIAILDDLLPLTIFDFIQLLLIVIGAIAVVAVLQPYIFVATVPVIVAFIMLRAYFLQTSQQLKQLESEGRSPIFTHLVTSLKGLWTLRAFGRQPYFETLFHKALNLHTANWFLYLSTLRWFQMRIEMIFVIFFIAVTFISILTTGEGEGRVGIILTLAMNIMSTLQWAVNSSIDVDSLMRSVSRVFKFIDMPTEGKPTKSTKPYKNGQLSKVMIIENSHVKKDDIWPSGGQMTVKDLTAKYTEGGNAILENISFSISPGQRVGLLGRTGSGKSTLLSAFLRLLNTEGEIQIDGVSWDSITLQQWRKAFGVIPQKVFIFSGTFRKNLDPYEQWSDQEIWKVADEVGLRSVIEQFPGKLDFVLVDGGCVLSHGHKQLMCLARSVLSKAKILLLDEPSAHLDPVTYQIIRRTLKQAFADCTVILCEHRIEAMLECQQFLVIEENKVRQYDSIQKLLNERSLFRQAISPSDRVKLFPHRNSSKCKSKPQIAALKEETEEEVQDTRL

CCc1c(C)nc(SCC(=O)Nc2nc(-c3ccc(OC)cc3)cs2)[nH]c1=O [TMinh-A01]
nH (Hill coefficient, TMEM16A inhibition, single-shot microfluidics) [1]: 2.2

CFTRinh-172
nH (Hill coefficient, CFTR inhibition, single-shot microfluidics) ([2]; CFTR-expressing FRT cells, 5 μM forskolin, fitted dose-response, Fig. 3E): 1.4

C=C[C@@]1(C)CC(=O)[C@]2(O)[C@@]3(C)[C@@H](O)CCC(C)(C)[C@@H]3[C@H](O)[C@H](OC(C)=O)[C@@]2(C)O1 [forskolin]
IC50 [3]: 2.9 ± 0.4 µM
IC50 [2]: 3.2 ± 0.2 µM
nH (Hill coefficient, CFTR activation, single-shot microfluidics) ([2]; CFTR-expressing FRT cells, fitted dose-response, Fig. 3C): 1.8
